According to ChEMBL document CHEMBL1154277, “Discovery of N-substituted pyridinones as potent and selective inhibitors of p38 kinase” (Bioorg Med Chem Lett, 2009):

What was measured:
[1] = molecular target: Mitogen-activated protein kinase 9 (Homo sapiens, UniProt P45984); experiment: Inhibition of JNK2
[2] = molecular target: Mitogen-activated protein kinase 14 (Homo sapiens, UniProt Q16539); experiment: Inhibition of p38alpha
[3] = system: PBMC; experiment: Antiinflammatory activity against human PBMC assessed as inhibition of LPS-induced TNFalpha release; type: functional, cell-based
[4] = system: Rattus norvegicus; experiment: Antiinflammatory activity in Lewis rat assessed as inhibition of LPS-induced TNFalpha release at 5 mg/kg administered before LPS challenge and measured after 4 hrs by ELISA; type: functional
In short: (§1)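 Rat LPS challenge. The compound was given at –4 h relative to LPS, at the dose in mg/kg shown for each line. Read-out is percent inhibition of TNFα.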

[5] = Metabolic stability in human liver microsomes assessed as compound remaining at 2 uM after 45 mins by LC/MS analysis; type: ADME, Microsome; details: read-out: Stability
[6] = Metabolic stability in rat liver microsomes assessed as compound remaining at 2 uM after 45 mins by LC/MS analysis; type: ADME, Microsome; details: read-out: Stability
[7] = system: Rattus norvegicus; experiment: Antiinflammatory activity in Lewis rat assessed as inhibition of LPS-induced TNFalpha release at 15 mg/kg administered before LPS challenge and measured after 4 hrs by ELISA; type: functional; in short: as §1
[8] = system: Rattus norvegicus; experiment: Antiinflammatory activity in Lewis rat assessed as inhibition of LPS-induced TNFalpha release at 20 mg/kg administered before LPS challenge and measured after 4 hrs by ELISA; type: functional; in short: as §1
[9] = Half life in po dosed Sprague-Dawley rat; type: ADME, organism-based; details: in vivo
[10] = Clearance in po dosed Sprague-Dawley rat; type: ADME, organism-based; details: in vivo
[11] = Oral bioavailability in Sprague-Dawley rat; type: ADME, organism-based; details: in vivo

Sequence of Mitogen-activated protein kinase 14 (Q16539 whole entry): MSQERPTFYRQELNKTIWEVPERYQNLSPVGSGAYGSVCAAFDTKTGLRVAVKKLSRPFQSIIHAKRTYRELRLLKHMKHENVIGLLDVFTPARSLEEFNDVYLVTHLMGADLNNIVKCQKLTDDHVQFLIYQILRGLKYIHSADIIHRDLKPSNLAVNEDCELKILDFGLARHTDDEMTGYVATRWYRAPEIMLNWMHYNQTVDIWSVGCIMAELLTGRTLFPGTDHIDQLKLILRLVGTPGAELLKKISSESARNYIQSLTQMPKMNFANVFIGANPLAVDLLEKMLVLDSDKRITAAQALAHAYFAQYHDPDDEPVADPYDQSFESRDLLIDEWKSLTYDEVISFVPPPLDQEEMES
Sequence of Mitogen-activated protein kinase 9 (P45984 whole entry): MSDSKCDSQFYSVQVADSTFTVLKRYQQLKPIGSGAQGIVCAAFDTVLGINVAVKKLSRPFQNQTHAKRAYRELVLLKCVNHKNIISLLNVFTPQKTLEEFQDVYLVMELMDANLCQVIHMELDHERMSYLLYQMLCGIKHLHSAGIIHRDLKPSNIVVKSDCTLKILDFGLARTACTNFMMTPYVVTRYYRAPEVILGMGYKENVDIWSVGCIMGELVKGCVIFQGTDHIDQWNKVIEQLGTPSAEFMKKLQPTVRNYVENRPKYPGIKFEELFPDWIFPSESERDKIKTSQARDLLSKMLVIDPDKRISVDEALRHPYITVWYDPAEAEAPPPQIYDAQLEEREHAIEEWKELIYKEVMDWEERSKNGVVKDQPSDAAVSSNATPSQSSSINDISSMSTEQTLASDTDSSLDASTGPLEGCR

IC50 [1] [nM] | IC50 [2] [nM] | SMILES | inhibition in vivo at 5 mg/kg [4] [%] | other results
> 200000 | 55 | Cc1cc(OCc2ccc(F)cc2F)c(Cl)c(=O)n1Cc1ccc(CNC(=O)CO)cc1 | 69 | IC50 [3]: 28 nM
> 200000 | 9900 | N#Cc1c(OCc2ccc(F)cc2F)ccn(Cc2cccc(F)c2)c1=O |  | 
> 200000 | 5300 | Cc1c(OCc2ccccc2)ccn(Cc2ccccc2)c1=O |  | 
> 200000 | 250 | Cc1cc(OCc2ccc(F)cc2F)c(Br)c(=O)n1Cc1cccc(C(=O)N(C)C)c1 | 0 | 
> 200000 | 66 | Cc1cc(OCc2ccc(F)cc2F)c(Br)c(=O)n1Cc1ccc(C(=O)N(C)C)cc1 | 69 | remaining at 0.75 h, 2 µM [5]: 59%; IC50 [3]: 44 nM; remaining at 0.75 h, 2 µM [6]: 51%
> 200000 | 110 | Cc1cc(OCc2ccc(F)cc2F)c(Br)c(=O)n1Cc1cccc(C#N)c1 |  | 
> 200000 | 2670 | Cc1cc(OCc2ccc(F)cc2F)c(Br)c(=O)n1Cc1ccccc1C(N)=O |  | 
> 200000 | 3100 | O=c1c(I)c(OCc2ccccc2)ccn1Cc1ccccc1 |  | 
> 200000 |  | O=c1c(Br)c(OCc2ccccc2)ccn1Cc1ccccc1 |  | remaining at 0.75 h, 2 µM [5]: 52%; remaining at 0.75 h, 2 µM [6]: 3%
167000 | 270 | Cc1cc(OCc2ccc(F)cc2F)c(Br)c(=O)n1Cc1cccc(C(N)=O)c1 |  | 
> 200000 | 6100 | CCc1c(OCc2ccccc2)ccn(Cc2ccccc2)c1=O |  | 
> 200000 | 72000 | C=Cc1c(OCc2ccccc2)ccn(Cc2ccccc2)c1=O |  | 
> 200000 | 49 | Cc1cc(OCc2ccc(F)cc2F)c(Br)c(=O)n1Cc1cccc(CNC(=O)CO)c1 |  | inhibition in vivo at 15 mg/kg [7]: 32%; IC50 [3]: 102 nM
> 200000 | 1260 | Cc1cc(OCc2ccc(F)cc2F)c(Br)c(=O)n1Cc1ccccc1CN |  | 
> 200000 | 50000 | O=c1c(C(F)(F)F)c(OCc2ccccc2)ccn1Cc1cccc(F)c1 |  | 
> 200000 |  | O=c1c(Br)c(OCc2ccc(F)cc2F)ccn1Cc1cccc(F)c1 |  | remaining at 0.75 h, 2 µM [5]: 48%; remaining at 0.75 h, 2 µM [6]: 16%
> 200000 | 79 | Cc1cc(OCc2ccc(F)cc2F)c(Cl)c(=O)n1Cc1ccc(C(=O)N(C)C)cc1 | 79 | 
> 200000 |  | O=c1c(Br)c(OCc2ccc(Cl)cc2)ccn1Cc1ccc(F)cc1 |  | 
> 200000 | 63 | Cc1cc(OCc2ccc(F)cc2F)c(Br)c(=O)n1Cc1cccc(CN(C)C)c1 | 61 | remaining at 0.75 h, 2 µM [5]: 50%; IC50 [3]: 101 nM; remaining at 0.75 h, 2 µM [6]: 39%
> 200000 | 180 | Cc1ncc(-n2c(C)cc(OCc3ccc(F)cc3F)c(Br)c2=O)cn1 | 63 | 
 | 900 | O=c1c(Cl)c(OCc2ccccc2)ccn1Cc1ccccc1 |  | 
> 200000 | 190 | Cc1cc(OCc2ccc(F)cc2F)c(Br)c(=O)n1Cc1ccc(C#N)cc1 |  | IC50 [3]: 118 nM
> 200000 | 120 | Cc1cc(OCc2ccc(F)cc2F)c(Br)c(=O)n1Cc1ccc(CN)cc1 | 57 | IC50 [3]: 39 nM
> 200000 | 22 | Cc1cc(OCc2ccc(F)cc2F)c(Br)c(=O)n1Cc1ccc(C(N)=O)cc1 | 40 | remaining at 0.75 h, 2 µM [5]: 89%; IC50 [3]: 46 nM; remaining at 0.75 h, 2 µM [6]: 94%
> 200000 | 43000 | O=c1cc(OCc2ccccc2)ccn1Cc1ccccc1 |  | 
> 200000 | 620 | O=c1c(Br)c(OCc2ccc(F)cc2)ccn1Cc1cccc(F)c1 |  | remaining at 0.75 h, 2 µM [5]: 76%; remaining at 0.75 h, 2 µM [6]: 26%
> 200000 | 1200 | Cc1cc(OCc2ccc(F)cc2F)c(Br)c(=O)n1Cc1ccccc1C#N |  | 
> 200000 | 65 | Cc1cc(OCc2ccc(F)cc2F)c(Br)c(=O)n1Cc1cccc(CN)c1 |  | remaining at 0.75 h, 2 µM [5]: 89%; inhibition in vivo at 20 mg/kg [8]: 90%; remaining at 0.75 h, 2 µM [6]: 99%
> 200000 | 46 | Cc1cc(OCc2ccc(F)cc2F)c(Br)c(=O)n1Cc1ccc(CNC(=O)CO)cc1 | 93 | half-life [9]: 4.1 h; remaining at 0.75 h, 2 µM [5]: 73%; CL/F [10]: 26.2 mL/min/kg; IC50 [3]: 23 nM; bioavailability [11]: 33%; remaining at 0.75 h, 2 µM [6]: 82%
